In the library only some 5.7% were active in any assay of this set; here they are far more common.
T cruzi repl: T. cruzi replication inhibition; T. cruzi beta-gal in NIH3T3, luminescence, 90 h; inhibition, % (test concentration not listed); 1.4% of 300,000 active;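 active = mean inhibition across valid replicates above about 55%, limit read from the data; inconclusive = mean below that limit but half or more replicates reach it; inactive = mean below it, under half of replicates reach it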;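 note: signal also drops with host cell toxicity which is not excluded here; higher percent means less beta-gal luminescence so fewer parasites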
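compound dosing = single 50 nL compound addition per well in DMSO | material = NIH/3T3 host cells with β-galactosidase reporter T. cruzi | input = 5,000 host fibroblasts per well | timing = ≥90 h infection period, 3 h prior cell attachment | read-out basis = percent inhibition of parasite-derived β-gal signal | detection = GalScreen β-gal luminescence, detergent lysis, 60 min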
CSC inhib: blocks cancer stem cells. cancer stem cell-like cells viability, luminescence. inhibition, % at 7.5 µM. 1.1% of 300,000 active. AID 2717; in the data active = inhibition above about 75%; inconclusive = no clear call, values can overlap the other calls; tested in HMLE shEcad cells
SKKanGAS inh: blocks kanamycin growth of S. pyogenes SKKanGAS strain | BacTiter-Glo, 6 h | inhibition, % at 7.5 µM | 1.3% of 300,000 active | AID 1662;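 active = mean replicate score, as percent of positive control median, at least 50; inconclusive = mean below 50 but one replicate at or above 50; inactive = mean and every replicate below 50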;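 note: strain carries kanamycin resistance gene driven by streptokinase promoter and grows in 40 µg/ml kanamycin; loss of luminescence reflects streptokinase promoter inhibition or plain growth inhibition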
Calb FLC: affects C. albicans growth with fluconazole; C. albicans CaCi-2 + fluconazole, Alamar Blue growth, 48 h; growth inhibition, % (test concentration not listed); 0.57% of 300,000 active; AID 1979;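 active = growth inhibition above about 58% in most replicates, limit read from the data, passing the limit was not always enough; inconclusive = exactly half the replicates above a set limit; inactive = most replicates below a set limit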;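 note: all wells also contain fluconazole at 8 µg/ml as a sub-toxic cotreatment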
Beta apoptosis: beta cell apoptosis inhibition; 0.8% of 300,000 active; protection from apoptosis, % (test concentration not listed); INS-1E cytokine-induced death, ATP luminescence, 48 h; percent of positive-control rescue, neutral wells zero;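 active = Every replicate reaches about 75%, or at least half do and their mean reaches it too, limit read from the data; inconclusive = At least half of replicates reach the limit but their mean does not; inactive = Under half of replicates reach the limit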;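 note: higher means more ATP so stronger rescue from cytokine killing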
Mdm2-MdmX inh: inhibitors of human Mdm2/MdmX interaction; 3% of 330,000 active; O15151+Q00987; AID 485346; inhibition, % at 8 µM; SaOS-2 split-luciferase Mdm2/MdmX complementation, luminescence;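 active = inhibition of at least 50% at 8 µM in the primary screen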
A number is an active result; – = inactive; ? = inconclusive; · = no result shown.

SMILES | T cruzi repl | CSC inhib | SKKanGAS inh | Calb FLC | Beta apoptosis | Mdm2-MdmX inh
COc1cccc(C2Nc3ccccc3C(=O)N2c2ccc(F)cc2)c1O (configuration not stated) | – | – | – | – | – | –
C[C@]12CC[C@@H]3c4ccc(OC(=O)c5ccccc5)cc4CC[C@H]3[C@@H]1CC[C@@H]2O | – | – | 84 | · | – | –
C/C(=N\Nc1ccc(C(=O)O)cc1)c1ccc2c(c1)Nc1ccccc1S2 | – | – | 81 | ? | – | –
COc1ccc(/C=C/C(=O)Nc2cccc(S(=O)(=O)NC3=NCCCCC3)c2)cc1OC | · | · | · | · | – | –
CNNC(=S)Nc1cccc(C(F)(F)F)c1 | – | – | – | – | – | –
CNc1nc2cc([N+](=O)[O-])c([N+](=O)[O-])cc2nc1NC | – | – | – | – | 98 | ·
C/C(Cn1cnc([N+](=O)[O-])n1)=N\NC(=O)c1ccccc1F | 75 | – | – | – | – | –
Cc1ccc(C(c2nnnn2C(C)(C)C)N(Cc2ccco2)Cc2cccs2)cc1 (configuration not stated) | 64 | – | – | – | – | –
O=C(CCNC(=O)c1ccccc1Cl)Nc1nc(-c2ccc3ccccc3c2)cs1 | 56 | – | – | – | – | –
COc1ccc(OCC(=O)Nc2ccc3oc(=O)ccc3c2)cc1 | – | – | – | – | – | –
FC(F)(F)c1cccc(NC(=S)Nc2ccc(Cl)c(Cl)c2)c1 | – | – | 96 | – | – | –
FC(F)(F)c1cccc(Cc2noc(CN3CCC(c4ccncc4)CC3)n2)c1 | – | – | – | ? | – | –
O=C(CSc1ncnc2nc[nH]c12)c1ccc(Cl)cc1 | – | 102 | – | – | – | –
C=CCN(C(=O)CNC(=O)c1cccs1)C(C(=O)NC1CCCCC1)c1cccnc1 (configuration not stated) | – | · | – | – | – | –
CCOc1cc(N2CCOCC2)c(OCC)cc1NS(=O)(=O)c1cc(NC(C)=O)ccc1OC | – | – | – | – | – | –
Oc1ccccc1N=Nc1ccccc1O | 59 | · | 59 | 94 | · | ·
CC(C)N1CCN(Cc2ccc(-c3ccccc3)cc2)CC1CCO (configuration not stated) | – | – | – | – | · | –
O=C(CSCc1ccc(Br)cc1)NCc1ccccn1 | – | – | – | – | – | –
Cc1ccc(C(=O)N(Cc2cccnc2)Cc2cc3cc(C)ccc3n3nnnc23)cc1 | 67 | · | – | – | – | –
COc1ccc2cc(/C=N/NC(=O)c3ccc(CN(c4cccc(Cl)c4Cl)S(C)(=O)=O)cc3)c(Cl)nc2c1 | – | 85 | – | – | – | –
Oc1cccc2ccc(/C=C/c3c(F)cccc3Cl)nc12 | – | – | 74 | – | · | –
CCCCCCCn1c2c(c(=N)c3c1CCC3)CCCC2 | 58.7 | · | – | 93.5 | · | ·
CCCn1c(C(CO)Nc2nc(-c3cccc(Br)c3)cs2)nc2ccccc21 (configuration not stated) | – | – | 96 | – | – | –
CC(NC(=O)Cc1ccccc1)C(=O)O (configuration not stated) | · | – | · | · | – | –
O=C(NC1CCCN(Cc2ccccc2F)C1)C1CCC1 (configuration not stated) | – | – | – | – | · | –
SMILES | T cruzi repl | CSC inhib | SKKanGAS inh | Calb FLC | Beta apoptosis | Mdm2-MdmX inh
Oc1ccccc1/C=N/NC(=S)NCCc1ccccc1 | – | – | 96 | – | – | ·
CSc1ccccc1C(=O)C1CCCN(Cc2c(C)n(C)n(-c3ccccc3)c2=O)C1 (configuration not stated) | – | – | · | – | – | –
Cc1ccc(OCC(=O)N/N=C/c2ccc([N+](=O)[O-])o2)cc1 | 66 | – | – | – | – | –
O=C(C(Cl)Cl)N1c2ccccc2OCC1c1ccccc1 (configuration not stated) | – | – | – | – | 76 | –
FC(F)(F)c1cccc(-c2cc(C3CCNCC3)[nH]n2)c1 | 55.8 | · | – | – | · | –
Clc1cccc(CNc2nc(-c3cccnc3)nc3ccccc23)c1 | 63 | · | – | – | · | –
COC(=O)c1c(NC(=O)CN2C(=O)NC3(CCC(C(C)(C)C)CC3)C2=O)sc2c1CCCCC2 (configuration not stated) | 58 | – | – | – | – | –
COc1ccc(CCC(C)N2CCC(CO)(Cc3ccccc3)CC2)cc1 (configuration not stated) | – | – | – | – | · | –
CCC(CO)Oc1cc(NCc2ccccc2Cl)c2ncn(C(C)C)c2c1 (configuration not stated) | · | – | · | · | – | –
Oc1[nH]c2ccccc2c1N=Nc1ccc(C(F)(F)F)cn1 | – | – | – | – | – | –
